Data taken from ChEMBL document CHEMBL3621102, “Structure-activity study of quinazoline derivatives leading to the discovery of potent EGFR-T790M inhibitors” (Eur J Med Chem, 2015).
The source made the active and inactive calls. The rule behind the calls is not given here.

Tests used:
[1] = biological target: Epidermal growth factor receptor (Homo sapiens, UniProt P00533); experiment: Inhibition of EGFR (unknown origin) by ELISA method
Mus musculus [2] = experiment: Toxicity in NCI-H1975 xenografted BALB/c mouse assessed as induction of weakness at 4 mg/kg po, qd for 21 days; assay type: organism-based; conditions: in vivo, 504 h
How it was run: (§1)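 Athymic mice bearing subcutaneous right-flank xenografts (2 × 10⁶ cells, dosed at 100–300 mm³; n = 6 per group; vehicle controls). Health was observed daily and body weight measured on indicated days. Body weight change (%) = (Wt/W0 − 1) × 100 against predosing weight, given as group mean ± SEM.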

Mus musculus [3] = experiment: Toxicity in NCI-H1975 xenografted BALB/c mouse assessed as induction of lethargy at 4 mg/kg po, qd for 21 days; assay type: organism-based; conditions: in vivo, 504 h; how it was run: as §1
NCI-H1975 [4] = experiment: Antitumor activity against human NCI-H1975 cells xenografted in BALB/c mouse assessed as tumor growth inhibition at 4 mg/kg po, qd for 21 days; assay type: functional, organism-based
How it was run: (§2)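 Athymic mice received 2 × 10⁶ tumour cells subcutaneously in the right flank. At 100–300 mm³ they were randomised to control and treatment groups (n = 6); controls received vehicle alone. Tumour volume = length × width²/2 and RTV = Vt/V0.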

Mus musculus [5] = experiment: Toxicity in NCI-H1975 xenografted BALB/c mouse assessed as induction of eye disease at 4 mg/kg po, qd for 21 days; assay type: organism-based; conditions: in vivo, 504 h; how it was run: as §1
[6] = Toxicity in NCI-H1975 xenografted BALB/c mouse assessed as induction of mouse mortality at 4 mg/kg po, qd for 9 days; assay type: organism-based; conditions: in vivo
How it was run: (§3)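 Athymic mice received 2 × 10⁶ NCI-H1975 cells subcutaneously in the right flank. When tumours reached 100–300 mm³, mice were randomised into control and treatment groups (n = 6 per group), and controls got vehicle alone. Health was checked daily, and body weight and tumour size were measured on set days during treatment.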

NCI-H1975 [7] = experiment: Antiproliferative activity against human NCI-H1975 cells assessed as growth inhibition; assay type: functional
How it was run: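 NCI-H1975 cells were grown in RPMI with 1 mM sodium pyruvate, 10% FBS and 1% penicillin-streptomycin, under humidified 5% CO₂ at 37 °C. Growth inhibition was read as GI₅₀.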

Mus musculus [8] = experiment: Toxicity in NCI-H1975 xenografted BALB/c mouse assessed as induction of exfoliative skin disorder at 4 mg/kg po, qd for 21 days; assay type: organism-based; conditions: in vivo, 504 h; how it was run: as §1
Mus musculus [9] = experiment: Toxicity in NCI-H1975 xenografted BALB/c mouse assessed as body weight loss at 4 mg/kg po, qd for 21 days; assay type: organism-based; conditions: in vivo, 504 h; how it was run: as §1
Mus musculus [10] = experiment: Toxicity in human A431 cells xenografted BALB/c mouse assessed as induction of eye diseases at 5 and 10 mg/kg po, qd for 18 days; assay type: organism-based, A-431; conditions: in vivo, 432 h; how it was run: as §1
Mus musculus [11] = experiment: Toxicity in human HCC827 cells xenografted BALB/c mouse assessed as induction of eye disease at 5 mg/kg po, qd for 12 days; assay type: organism-based; conditions: in vivo, 288 h; how it was run: as §1
HCC827 = experiment: Antitumor activity against human HCC827 cells xenografted in BALB/c mouse assessed as tumor growth inhibition at 5 mg/kg po, qd for 12 days; assay type: functional, organism-based; how it was run: as §2
[12] = AUC (0 to infinity) in Sprague-Dawley rat at 1 mg/kg, iv by LC/MS/MS method; assay type: ADME, organism-based; set-up: dose 1 mg/kg, time infinity, route intravenous; conditions: in vivo
How it was run: (§4)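 Male Sprague-Dawley rats (n = 3) dosed once at 1 mg/kg iv via tail vein, or once at 5 mg/kg by oral gavage, using the same formulation. Serial blood samples were taken over 24 h. Plasma levels were measured by LC/MS/MS (C18 column, 10 mM ammonium formate-0.1% formic acid water/methanol 10/90, ESI positive). Parameters were derived by noncompartmental analysis.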

[13] = Clearance in Sprague-Dawley rat at 1 mg/kg, iv incubated for 24 hrs by LC/MS/MS method; assay type: ADME, organism-based; conditions: in vivo; how it was run: as §4
Mus musculus [14] = experiment: Toxicity in NCI-H1975 xenografted BALB/c mouse assessed as body weight change at 20 mg/kg po, qd for 21 days; assay type: organism-based; conditions: in vivo, 504 h; how it was run: as §1
[15] = Bioavailability in Sprague-Dawley rat at 1 mg/kg, iv incubated for 24 hrs by LC/MS/MS method; assay type: ADME, organism-based; conditions: in vivo; how it was run: as §4
A-431 [16] = experiment: Antitumor activity against human A431 cells xenografted in BALB/c mouse assessed as tumor growth inhibition at 10 mg/kg po, qd for 18 days; assay type: functional, organism-based; how it was run: as §2
[17] = Apparent volume of distribution in Sprague-Dawley rat at 1 mg/kg, iv incubated for 24 hrs by LC/MS/MS method; assay type: ADME, organism-based; conditions: in vivo, read-out: Vd(app); how it was run: as §4
Mus musculus [18] = experiment: Toxicity in human HCC827 cells xenografted BALB/c mouse assessed as body weight loss at 5 mg/kg po, qd for 12 days; assay type: organism-based; conditions: in vivo, 288 h; how it was run: as §1
Mus musculus [19] = experiment: Toxicity in human A431 cells xenografted BALB/c mouse assessed as body weight loss at 5 and 10 mg/kg po, qd for 18 days; assay type: organism-based, A-431; conditions: in vivo, 432 h; how it was run: as §1
[20] = Elimination half-life in Sprague-Dawley rat at 1 mg/kg, iv incubated for 24 hrs by LC/MS/MS method; assay type: ADME, organism-based; conditions: in vivo, read-out: beta t1/2 (converted); how it was run: as §4
NCI-H1975 [21] = experiment: Antitumor activity against human NCI-H1975 cells xenografted in BALB/c mouse assessed as tumor growth inhibition at 20 mg/kg po, qd for 21 days relative to control; assay type: functional; how it was run: as §2
Mus musculus [22] = experiment: Toxicity in human A431 cells xenografted BALB/c mouse assessed as induction of exfoliative skin disorders at 5 and 10 mg/kg po, qd for 18 days; assay type: organism-based, A-431; conditions: in vivo, 432 h; how it was run: as §1
A-431 [23] = experiment: Antitumor activity against human A431 cells xenografted in BALB/c mouse assessed as tumor growth inhibition at 5 mg/kg po, qd for 18 days; assay type: functional, organism-based; how it was run: as §2
Mus musculus [24] = experiment: Toxicity in human HCC827 cells xenografted BALB/c mouse assessed as induction of exfoliative skin disorders at 5 mg/kg po, qd for 12 days; assay type: organism-based; conditions: in vivo, 288 h; how it was run: as §1
[25] = Mean residence time in Sprague-Dawley rat at 1 mg/kg, iv incubated for 24 hrs by LC/MS/MS method; assay type: ADME, organism-based; conditions: in vivo; how it was run: as §4
[26] = AUC (0 to 24 hrs) in Sprague-Dawley rat at 1 mg/kg, iv by LC/MS/MS method; assay type: ADME, organism-based; set-up: time < 24 hr, dose 1 mg/kg, route intravenous; conditions: in vivo; how it was run: as §4
Mus musculus [27] = experiment: Toxicity in NCI-H1975 xenografted BALB/c mouse assessed as induction of eye diseases at 20 mg/kg po, qd for 21 days; assay type: organism-based; conditions: in vivo, 504 h; how it was run: as §1
Mus musculus [28] = experiment: Toxicity in NCI-H1975 xenografted BALB/c mouse assessed as body weight change at 13 mg/kg po, qd for 21 days; assay type: organism-based; conditions: in vivo, 504 h; how it was run: as §1
Mus musculus [29] = experiment: Toxicity in NCI-H1975 xenografted BALB/c mouse assessed as induction of exfoliative skin disorders at 13 mg/kg po, qd for 21 days; assay type: organism-based; conditions: in vivo, 504 h; how it was run: as §1
Mus musculus [30] = experiment: Toxicity in NCI-H1975 xenografted BALB/c mouse assessed as induction of exfoliative skin disorders at 20 mg/kg po, qd for 21 days; assay type: organism-based; conditions: in vivo, 504 h; how it was run: as §1
NCI-H1975 [31] = experiment: Antitumor activity against human NCI-H1975 cells xenografted in BALB/c mouse assessed as tumor growth inhibition at 13 mg/kg po, qd for 21 days; assay type: functional, organism-based; how it was run: as §2
Mus musculus [32] = experiment: Toxicity in NCI-H1975 xenografted BALB/c mouse assessed as induction of eye diseases at 13 mg/kg po, qd for 21 days; assay type: organism-based; conditions: in vivo, 504 h; how it was run: as §1
Mus musculus [33] = experiment: Toxicity in human NCI-H1975 cells xenografted BALB/c mouse assessed as body weight changes at 20 mg/kg po, qd for 21 days relative to control; assay type: organism-based; conditions: in vivo, 504 h; how it was run: as §1
Mus musculus [34] = experiment: Toxicity in human NCI-H1975 cells xenografted BALB/c mouse assessed as mouse mortality at 30 mg/kg po, qd for 21 days measured on day 10 relative to control; assay type: organism-based; conditions: in vivo, 504 h; how it was run: as §3

Epidermal growth factor receptor, sequence (P00533 whole entry): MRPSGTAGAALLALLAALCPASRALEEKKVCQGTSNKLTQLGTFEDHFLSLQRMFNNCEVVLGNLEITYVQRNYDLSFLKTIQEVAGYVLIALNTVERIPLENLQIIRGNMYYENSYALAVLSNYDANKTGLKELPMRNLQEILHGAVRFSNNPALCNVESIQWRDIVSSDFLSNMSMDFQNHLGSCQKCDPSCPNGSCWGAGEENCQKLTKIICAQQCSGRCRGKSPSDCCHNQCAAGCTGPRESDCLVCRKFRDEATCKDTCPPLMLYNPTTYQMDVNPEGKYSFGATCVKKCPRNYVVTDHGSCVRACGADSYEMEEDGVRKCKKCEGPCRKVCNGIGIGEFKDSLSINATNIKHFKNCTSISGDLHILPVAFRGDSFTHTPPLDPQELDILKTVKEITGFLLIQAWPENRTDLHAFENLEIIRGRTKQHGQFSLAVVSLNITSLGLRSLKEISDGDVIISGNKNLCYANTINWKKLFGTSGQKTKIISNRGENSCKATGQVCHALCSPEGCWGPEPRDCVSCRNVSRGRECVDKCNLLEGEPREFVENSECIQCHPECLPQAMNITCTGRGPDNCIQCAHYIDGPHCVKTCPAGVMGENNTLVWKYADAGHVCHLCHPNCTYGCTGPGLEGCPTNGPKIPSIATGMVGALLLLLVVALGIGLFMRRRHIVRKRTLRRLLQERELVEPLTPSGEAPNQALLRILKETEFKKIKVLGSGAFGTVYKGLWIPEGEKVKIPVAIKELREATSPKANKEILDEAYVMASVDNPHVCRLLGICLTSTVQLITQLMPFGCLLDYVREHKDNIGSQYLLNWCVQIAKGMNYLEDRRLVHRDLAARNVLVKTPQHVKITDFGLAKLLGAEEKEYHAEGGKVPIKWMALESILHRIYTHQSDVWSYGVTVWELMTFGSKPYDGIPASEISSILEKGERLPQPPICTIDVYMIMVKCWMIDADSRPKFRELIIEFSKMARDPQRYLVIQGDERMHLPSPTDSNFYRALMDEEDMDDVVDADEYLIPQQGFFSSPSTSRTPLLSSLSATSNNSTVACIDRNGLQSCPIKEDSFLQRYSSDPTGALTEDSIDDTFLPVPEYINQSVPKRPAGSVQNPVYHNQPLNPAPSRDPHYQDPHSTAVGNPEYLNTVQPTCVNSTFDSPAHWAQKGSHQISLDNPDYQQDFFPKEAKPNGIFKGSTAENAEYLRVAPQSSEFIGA

In the case of CCOc1cc2ncnc(Nc3ccc(F)c(Cl)c3)c2cc1NC(=O)/C=C/CNC1CC1, the IC50 [1] is reported as 0.9 nM, the Activity (Mus musculus [2]) is reported as “Toxic” and the Activity (Mus musculus [3]) is reported as “Toxic”. For the same compound, the TGI (NCI-H1975 [4]) was “Active”, the Activity (Mus musculus [5]) was “Toxic” and the mortality at 216 h [6] was greater than 50%. For the same compound, the GI50 (NCI-H1975 [7]) was 11.6 nM, the Activity (Mus musculus [8]) was “Toxic” and the Activity (Mus musculus [9]) was “Toxic”.

In the case of C#Cc1cccc(Nc2ncnc3cc(O[C@H]4CCOC4)c(NC(=O)/C=C/CNC4CC4)cc23)c1, the Activity (Mus musculus [10]) is reported as “Non-toxic”, the Activity (Mus musculus [11]) is reported as “Non-toxic” and the TGI (HCC827) is reported as “Active”. For the same compound, the AUC(0-inf) [12] was 0.48 µg·h/mL, the clearance [13] was 3 L/h/kg and the Activity (Mus musculus [14]) was “Non-toxic”. The bioavailability [15] was 37.9%, the TGI (A-431 [16]) was “Active” and the Vd [17] was 2.2 L/kg. The Activity (Mus musculus [18]) was “Non-toxic”, the IC50 [1] was 5.6 nM and the Activity (Mus musculus [19]) was “Non-toxic”. The half-life [20] was 2.3 h, the TGI (NCI-H1975 [21]) was “Active” and the Activity (Mus musculus [22]) was “Non-toxic”. The TGI (A-431 [23]) was “inactive”, the GI50 (NCI-H1975 [7]) was 16.1 nM and the Activity (Mus musculus [24]) was “Non-toxic”. For the same compound, the MRT [25] was 1.7 h and the AUC(0-t) at 24 h [26] was 0.471 µg·h/mL.

In the case of O=C(/C=C/CNC1CC1)Nc1cc2c(Nc3ccc(F)c(Cl)c3)ncnc2cc1O[C@H]1CCOC1, the Activity (Mus musculus [10]) is reported as “Non-toxic”, the Activity (Mus musculus [11]) is reported as “Non-toxic” and the TGI (HCC827) is reported as “Active”. It also gave an AUC(0-inf) [12] of 0.662 µg·h/mL, a clearance [13] of 1.54 L/h/kg and a bioavailability [15] of 83.5%. The TGI (A-431 [16]) was “Active”, the Vd [17] was 3.82 L/kg and the Activity (Mus musculus [27]) was “Non-toxic”. For the same compound, the Activity (Mus musculus [18]) was “Non-toxic”, the IC50 [1] was 6.5 nM and the Activity (Mus musculus [28]) was “Non-toxic”. The Activity (Mus musculus [29]) was “Non-toxic”, the Activity (Mus musculus [19]) was “Non-toxic” and the half-life [20] was 3.15 h. For the same compound, the Activity (Mus musculus [30]) was “Non-toxic”, the TGI (NCI-H1975 [31]) was “Active” and the Activity (Mus musculus [22]) was “Non-toxic”. For the same compound, the TGI (A-431 [23]) was “inactive”, the GI50 (NCI-H1975 [7]) was 10.2 nM and the Activity (Mus musculus [32]) was “Non-toxic”. For the same compound, the Activity (Mus musculus [24]) was “Non-toxic”, the MRT [25] was 3.88 h and the AUC(0-t) at 24 h [26] was 0.66 µg·h/mL.

For CN(C)C/C=C/C(=O)Nc1cc2c(Nc3ccc(F)c(Cl)c3)ncnc2cc1O[C@H]1CCOC1.O=C(O)/C=C\C(=O)O.O=C(O)/C=C\C(=O)O [AFATINIB DIMALEATE], the Activity (Mus musculus [33]) was “Non-toxic”, the Activity (Mus musculus [34]) was “Toxic” and the inhibition in vivo at 20 mg/kg (NCI-H1975 [21]; 504 h, read-out: TGI) was less than 50%.
